# Published values gathered from unrelated publications.
# Each line is one published result; the experiments were not run side by side.
# Target: Beta-1 adrenergic receptor (ADRB1, Homo sapiens, UniProt P08588)
# Tested at: 10 µM
SMILES,observed,technique,inhibition
CCN(Cc1ccccc1C(F)(F)F)C(=O)C1CCN(S(=O)(=O)c2ccc3[nH]ncc3c2)CC1,ligand displacement,radioligand,3%
O=C(Nc1ccc(S(=O)(=O)N2CCC(Cl)CC2)cc1)c1ccc([N+](=O)[O-])o1,ligand displacement,radioligand,1%
C[C@H](c1ccc(F)cc1)N(Cc1ccc(Cl)c(C(=O)O)c1)C(=O)c1cnc2ccccc2c1,cell-free assay,,-0.35%
Ic1cccc2cnccc12,ligand displacement,radioligand,2%
Oc1cccc(Nc2nc(-c3ccc(F)cc3F)cs2)c1,cell-free assay,,-36.5%
O=C1N=C(N2CCCCN2)S/C1=C\c1ccc(F)cc1O,ligand displacement,radioligand,< 10%
NS(=O)(=O)c1cc(NC(=O)C2(c3ccccc3Cl)CC2)ccc1Oc1cccc(Cl)c1,cell-free assay,,-3.09%
CCCNc1nc2ccccc2n1Cc1ccc(Cl)cc1,ligand displacement,,19.5%
CCN(CC)c1ccc(C2Nc3ccc(C(=O)c4ccccc4)cc3NC3=C2C(=O)CC(C)(C)C3)cc1 (centres unmarked),ligand displacement,radioligand,-1%
O=C(c1ccc(F)cc1)N(Cc1ccccc1)C1CCCCC1,cell-free assay,,4%
N#Cc1cc(Cn2c(N3CCCC3)nc3ccccc32)ccc1F,ligand displacement,,-9.19%
